Test results from ChEMBL document CHEMBL3526049 (Drug Metab Dispos, 2012).

How the values were obtained:
Settings in all cases: in vivo
[1] = test system: Rattus norvegicus; test: Cmax in wild-type Sprague-Dawley rat treated with loperamide at 10 mg/kg, po by LC-MS/MS analysis; assay type: ADME, organism-based; set-up: dose 10 mg/kg, route oral
Summary of the method: (§1)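 Male Sprague-Dawley rats (knockout or wild type matched for age and weight), femoral artery and vein cannulated, at least 2 days recovery. Crossover design: IV bolus 1 mg/kg on day 0 (saline with 0.2 M equivalents HCl), oral gavage 10 mg/kg on day 3 (water with 0.2 M equivalents HCl). Arterial plasma sampled to 24 h (Mdr1a oral arm to 4 h). Analysed by LC-MS/MS and noncompartmental analysis.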

[2] = test system: Rattus norvegicus; test: AUC (0 to 4 hrs) in wild-type Sprague-Dawley rat treated with loperamide at 10 mg/kg, po by LC-MS/MS analysis; assay type: ADME, organism-based, Plasma; set-up: time < 4 hr, dose 10 mg/kg, route oral
[3] = test system: Rattus norvegicus; test: Ratio of AUC (0 to 4 hrs) for metabolite to AUC (0 to 4 hrs) for parent compound in MRP2 knockout Sprague-Dawley rat at 10 mg/kg, po by LC-MS/MS analysis; assay type: ADME, organism-based; set-up: dose 10 mg/kg, route oral
[4] = test system: Rattus norvegicus; test: Cmax in BCRP knockout Sprague-Dawley rat treated with loperamide at 10 mg/kg, po by LC-MS/MS analysis; assay type: ADME, organism-based; set-up: dose 10 mg/kg, route oral; summary of the method: as §1
[5] = test system: Rattus norvegicus; test: Ratio of AUC (0 to 4 hrs) for metabolite to AUC (0 to 4 hrs) for parent compound in BCRP knockout Sprague-Dawley rat at 10 mg/kg, po by LC-MS/MS analysis; assay type: ADME, organism-based; set-up: dose 10 mg/kg, route oral
[6] = test system: Rattus norvegicus; test: Ratio of AUC (0 to 4 hrs) for metabolite to AUC (0 to 4 hrs) for parent compound in MDR1A knockout Sprague-Dawley rat at 10 mg/kg, po by LC-MS/MS analysis; assay type: ADME, organism-based; set-up: dose 10 mg/kg, route oral
[7] = test system: Rattus norvegicus; test: AUC (infinity) in MRP2 knockout Sprague-Dawley rat treated with loperamide at 10 mg/kg, po by LC-MS/MS analysis; assay type: ADME, organism-based, Plasma; set-up: time infinity, dose 10 mg/kg, route oral; summary of the method: as §1
[8] = test system: Rattus norvegicus; test: AUC (infinity) in wild-type Sprague-Dawley rat treated with loperamide at 10 mg/kg, po by LC-MS/MS analysis; assay type: ADME, organism-based, Plasma; set-up: time infinity, dose 10 mg/kg, route oral; summary of the method: as §1
[9] = test system: Rattus norvegicus; test: Ratio of AUC (0 to 4 hrs) for metabolite to AUC (0 to 4 hrs) for parent compound in wild-type Sprague-Dawley rat at 10 mg/kg, po by LC-MS/MS analysis; assay type: ADME, organism-based; set-up: dose 10 mg/kg, route oral
[10] = test system: Rattus norvegicus; test: AUC (infinity) in BCRP knockout Sprague-Dawley rat treated with loperamide at 10 mg/kg, po by LC-MS/MS analysis; assay type: ADME, organism-based, Plasma; set-up: time infinity, dose 10 mg/kg, route oral; summary of the method: as §1
[11] = test system: Rattus norvegicus; test: AUC (0 to 4 hrs) in MDR1A knockout Sprague-Dawley rat treated with loperamide at 10 mg/kg, po by LC-MS/MS analysis; assay type: ADME, organism-based, Plasma; set-up: time < 4 hr, dose 10 mg/kg, route oral
[12] = test system: Rattus norvegicus; test: Cmax in MDR1A knockout Sprague-Dawley rat treated with loperamide at 10 mg/kg, po by LC-MS/MS analysis; assay type: ADME, organism-based; set-up: dose 10 mg/kg, route oral; summary of the method: as §1
[13] = test system: Rattus norvegicus; test: Cmax in MRP2 knockout Sprague-Dawley rat treated with loperamide at 10 mg/kg, po by LC-MS/MS analysis; assay type: ADME, organism-based; set-up: dose 10 mg/kg, route oral; summary of the method: as §1

**Q.** How did the Cmax [1] turn out when CNC(=O)C(CCN1CCC(O)(c2ccc(Cl)cc2)CC1)(c1ccccc1)c1ccccc1 was run?
**A.** 158 ng.Eq/ml

**Q.** And the AUC [2]?
**A.** 427 ng.Eq.hr/ml

**Q.** And the “Ratio AUC” value [3]?
**A.** 3.5

**Q.** What about the Cmax [4] of the same compound?
**A.** 150 ng.Eq/ml

**Q.** And the “Ratio AUC” value [5]?
**A.** 3.3

**Q.** And the “Ratio AUC” value [6]?
**A.** 1

**Q.** And the AUC [7]?
**A.** 3658 ng.Eq/ml

**Q.** And the AUC [8]?
**A.** 1875 ng.Eq.hr/ml

**Q.** What about the “Ratio AUC” value [9] of the same compound?
**A.** 2.3

**Q.** And the AUC [10]?
**A.** 3256 ng.Eq.hr/ml

**Q.** What about the AUC [11] of the same compound?
**A.** 635 ng.Eq.hr/ml

**Q.** And the Cmax [12]?
**A.** 193 ng.Eq/ml

**Q.** And the Cmax [13]?
**A.** 109 ng.Eq/ml
